# Experimental data from different studies.
# Each line is one published result; the experiments were not run side by side.
# Cell line: MCF7
# Read-out: cell growth or viability
SMILES,test,conditions,IC50
O=C1C(=Nc2ccccc2I)c2ccccc2N1Cc1cccc(Cl)c1,MTT,48 h,13.5 µM
CC(=O)OC[C@H]1O[C@@H](n2cc(Cn3c(C(=O)/C=C/c4ccc(F)cc4)nc4ccccc43)nn2)[C@H](OC(C)=O)[C@@H](OC(C)=O)[C@H]1OC(C)=O,LDH,48 h,2.48 µM
CCc1ccc(N=C2C(=O)N(Cc3ccccc3)c3ccccc32)cc1,MTT,48 h,10.5 µM
O=[N+]([O-])c1cc(Br)c(O)c(C=NNc2ccc(Br)cc2)c1,MTT,24 h,9.23 µM
COc1ccc(N=C2SCC(=O)N2c2nnc(-c3ccc(C(F)(F)F)cc3N=C3SCC(=O)N3c3ccc(OC)cc3)s2)cc1,MTT,,73.5 µM
O=C1C(=Nc2ccc(Cl)cc2)c2ccccc2N1Cc1ccc(Br)cc1,MTT,48 h,2.16 µM
O=[N+]([O-])c1ccc(O)c(C=NNc2ccc(C(F)(F)F)cc2)c1,MTT,24 h,13 µM
COc1ccc(N(Cc2csc(-c3ccc(C)cc3)n2)C(=O)CCCCCC(=O)NO)cc1,MTT,72 h,3.31 µM
CC1CCC(C(C)C)C(OC2=C(Cl)C(=O)c3ccccc3C2=O)C1 (centres unmarked),MTT,24 h,21.9 mg/L
Cc1nc2ccc(-c3ccc(F)cc3F)cc2c(O)c1C(=O)O,MTT,48 h,≥ 100 µM
COc1ccc(NC(=S)N/N=C/c2cccc3cc4ccccc4nc23)cc1,MTT,48 h,> 50 µM
COc1cccc2c1C(=O)c1c(O)c3c(c(O)c1C2=O)C[C@@](O)(C(=O)CO)C[C@@H]3O[C@H]1C[C@H](N)[C@H](O)[C@H](C)O1,MTT,24 h,1.09 µM
O=C(O)c1c[nH]c2ccc(Oc3ccccc3)cc2c1=O,MTT,48 h,287 µM
O=S(=O)([O-])c1ccc(O)c(C=NNC(=S)Nc2cccc3ccccc23)c1.[Na+],MTT,24 h,> 800 mg/L
C/C(=N\c1nc(N)nc(/N=C(\C)c2c(O)c3ccccc3oc2=O)n1)c1c(O)c2ccccc2oc1=O,MTT,48 h,6.68 µM
C[C@H]1[C@H](C)CC[C@]2(C)CC[C@]3(C)C(=CC(=O)[C@@H]4[C@@]5(C)CC[C@@H](O)[C@](C)(C(=O)NCc6cn(-c7cccc(C(F)(F)F)c7)nn6)[C@@H]5CC[C@]43C)[C@H]12,MTT,24 h,73.2 µM
FC(F)(F)c1ccc(-c2nnc(-c3nn(Cc4ccc(Cl)cc4Cl)c4ccccc34)o2)cc1,,48 h,71.1 µM
CC(C)[C@@H](CS(=O)(=O)C(C)C)N1C(=O)[C@@](C)(CC(=O)O)C[C@H](c2cccc(Cl)c2)[C@H]1c1ccc(Cl)cc1,ATP luminescence,48 h,~3.9 µM
Cc1nc2ccc(-c3ccc(F)cc3)cc2c(O)c1C(=O)O,MTT,48 h,≥ 100 µM
CCCCCCCNC1=C(n2cncn2)C(=O)c2ccccc2C1=O,MTT,24 h,22.3 mg/L
O=C1C(=Nc2ccc(Cl)cc2Br)c2ccccc2N1Cc1ccc([N+](=O)[O-])cc1,MTT,48 h,2.33 µM
S=C(N/N=C/c1cccc2cc3ccccc3nc12)Nc1ccccc1,MTT,48 h,> 50 µM
CO[C@H]1[C@H](O[C@H]([C@H]2O[C@@H](n3ccc(=O)[nH]c3=O)[C@H](O)[C@@H]2O)[C@H](NCCCNC(=O)[C@@H](NC(=O)[C@@H](NC(=O)N[C@H](C(=O)O)C(C)C)[C@@H]2CCN=C(N)N2)[C@@H](O)C(C)C)C(=O)O)O[C@H](CN)[C@H]1O,WST-1,,> 35 µM
COc1cccc(NC(=S)N/N=C/c2cccc3cc4ccccc4nc23)c1,MTT,48 h,> 50 µM
O=C1CS/C(=N\c2ccc(F)cc2O)N1c1nnc(-c2ccc(C(F)(F)F)cc2/N=C2\SCC(=O)N2c2ccc(F)cc2O)s1,MTT,,18.1 µM
NNc1nc2c(Cl)cc(Cl)cc2c(=O)n1-c1ccc(F)cc1,MTT,48 h,> 200 µM
O=C(O)c1cn(Cc2ccc(C(F)(F)F)cc2)c2ccc(Oc3ccccc3)cc2c1=O,MTT,24 h,38.5 µM
CC(=O)OC[C@H]1O[C@@H](n2cc(Cn3c(C(C)=O)nc4ccccc43)nn2)[C@H](OC(C)=O)[C@@H](OC(C)=O)[C@H]1OC(C)=O,LDH,48 h,3.79 µM
Cc1nc2ccc(-c3cccc(F)c3)cc2c(O)c1C(=O)O,MTT,48 h,≥ 100 µM
NNc1nc2c(Cl)cc(Cl)cc2c(=O)n1-c1ccccc1,MTT,48 h,> 200 µM
COC(=O)c1ccc2c(c1)NC(=O)/C2=C(\Nc1ccc(N(C)C(=O)CN2CCN(C)CC2)cc1)c1ccccc1,MTT,24 h,0.98 µM
O=C1Nc2ccccc2C1=Nc1ccccc1Br,MTT,48 h,> 100 µM
COc1ccccc1/C=N/N=C1\C(=O)Nc2ccccc21,MTT,48 h,22.1 mg/L
CN(C)c1ccc(Nc2nc(-c3ccncc3)nc3c2CC(N)CC3)cc1 (centres unmarked),MTT,,15.8 µM
O=C1CSC(=Nc2cc(C(F)(F)F)ccc2-c2nnc(N3C(=O)CSC3=Nc3ccc([N+](=O)[O-])cc3)s2)N1c1ccc([N+](=O)[O-])cc1,MTT,,79.5 µM
C#Cc1cccc(Nc2ncnc3cc(OCCOC)c(OCCOC)cc23)c1,MTT,48 h,> 20 µM
CC(=O)O[C@H]1C(=O)[C@@]2(C)[C@H]([C@H](OC(=O)c3ccccc3)[C@]3(O)C[C@H](OC(=O)[C@H](O)[C@@H](NC(=O)c4ccccc4)c4ccccc4)C(C)=C1C3(C)C)[C@]1(OC(C)=O)CO[C@@H]1C[C@@H]2O,,,0.00751 µM
NS(=O)(=O)c1ccc(-n2nc(-c3nnc(CCl)o3)cc2-c2ccccc2)cc1,fluorescence,48 h,31.4 µM
O=C(/C=C/c1ccc(F)cc1)c1nc2ccccc2n1Cc1cn([C@@H]2OC[C@@H](O)[C@H](O)[C@H]2O)nn1,LDH,48 h,2.06 µM
NS(=O)(=O)c1ccc(-n2nc(-c3nnc(S)o3)cc2-c2ccccc2)cc1,fluorescence,48 h,35.4 µM
O=C(C=Cc1ccc(OCCCCOc2ccc(C=CC(=O)c3cccs3)cc2)cc1)c1cccs1,MTT,48 h,134 µM
O=C1CS/C(=N\c2cc(C(F)(F)F)ccc2-c2nnc(N3C(=O)CS/C3=N\c3ccc(F)c(O)c3)s2)N1c1ccc(F)c(O)c1,MTT,,25.8 µM
O=C1/C(=C/c2ccc3ccccc3c2O)NC(=S)N1c1ccccc1,MTT,,8.1 mg/L
c1ccc(Cc2nnc(-c3nn(Cc4ccccc4)c4ccccc34)o2)cc1,,48 h,114 µM
O=C(NO)Nc1nc2ccc(Br)cc2c(=O)n1-c1ccccc1,MTT,48 h,29.6 µM
C/C(=N\C1CCCCC1/N=C(\C)c1c(O)c2ccccc2oc1=O)c1c(O)c2ccccc2oc1=O (centres unmarked),MTT,48 h,66.4 µM
O=C1Nc2ccccc2C1=Nc1ccccc1I,MTT,48 h,42.6 µM
O=C(C=Cc1cccs1)c1ccc(OCCOc2ccc(C(=O)C=Cc3cccs3)cc2)cc1,MTT,48 h,7.87 µM
COc1cccc(Nc2nc(-c3ccncc3)nc3c2CNCC3)c1,MTT,,30.1 µM
C[C@H]1[C@H](C)CC[C@]2(C)CC[C@]3(C)C(=CC(=O)[C@@H]4[C@@]5(C)CC[C@@H](O)[C@](C)(C(=O)NCc6cn(-c7ccc(Cl)cc7)nn6)[C@@H]5CC[C@]43C)[C@H]12,MTT,24 h,134 µM
C(=N\Nc1cc(N/N=C/c2cccc3cccnc23)ncn1)/c1cccc2cccnc12,MTT,48 h,7.02 µM
O=C(CCc1ccc(Cl)cc1)N1C(=O)C(=Nc2ccc(Cl)cc2Br)c2ccccc21,MTT,48 h,34.1 µM
COc1ccc2c(-c3nc(-c4ccccc4)no3)nn(Cc3ccncc3)c2c1,,48 h,86.5 µM
CCOC(=O)C(=CNc1ccc(Oc2ccccc2)cc1)C(=O)OCC,MTT,48 h,115 µM
Fc1ccc2c(-c3nnc(Cc4ccccc4)s3)nn(Cc3ccccc3)c2c1,,48 h,161 µM
O=C1Nc2ccccc2C1=Nc1cccc(Cl)c1,MTT,48 h,> 100 µM
